Test results reported in ChEMBL document CHEMBL1681765, “Structure-activity relationships of hypervalent organochalcogenanes as inhibitors of cysteine cathepsins V and S” (Bioorg Med Chem, 2011).

Experiments:
[1] = molecular target: T1, Cathepsin L2 (Homo sapiens) (UniProt O60911); assay: Inhibition of Cathepsin V assessed as second-order inactivation rate constant by spectrofluorometry
T1 sequence (whole entry): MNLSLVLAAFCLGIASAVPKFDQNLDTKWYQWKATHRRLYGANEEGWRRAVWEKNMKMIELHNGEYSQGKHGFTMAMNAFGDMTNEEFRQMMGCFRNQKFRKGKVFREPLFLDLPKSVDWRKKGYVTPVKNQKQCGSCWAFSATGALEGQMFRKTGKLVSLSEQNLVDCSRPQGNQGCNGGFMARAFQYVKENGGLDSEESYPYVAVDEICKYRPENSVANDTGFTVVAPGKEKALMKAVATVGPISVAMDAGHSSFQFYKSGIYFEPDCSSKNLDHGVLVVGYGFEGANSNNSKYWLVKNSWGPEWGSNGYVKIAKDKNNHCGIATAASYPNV
How it was run: (§1)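 Continuous assay: substrate Cbz-Phe-Arg-AMC kept 10-fold below KM, with varying inhibitor concentrations, in enzyme-specific buffer (cathepsin S: phosphate pH 6.5, 2.5 mmol L⁻¹ EDTA; cathepsin V: acetate pH 5.5, 2.5 mmol L⁻¹ EDTA). AMC fluorescence ex 380/em 460 nm. Progress curves fit to P = (vz/kobs)[1−exp(−kobs·t)] + d to obtain kobs.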

[2] = molecular target: Cathepsin S (Homo sapiens) (UniProt P25774); assay: Inhibition of Cathepsin S assessed as second-order inactivation rate constant by spectrofluorometry; set-up: unit not given here; how it was run: as §1
[3] = molecular target: Cathepsin S (Homo sapiens) (UniProt P25774); assay: Inhibition of Cathepsin S at 1 umol/L for 2 mins by spectrofluorometry
How it was run: (§2)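 Enzyme pre-incubated with inhibitor (1 µmol L⁻¹) for 2 min at 37 °C in enzyme-specific buffer (cathepsin S: 50 mmol L⁻¹ sodium phosphate pH 6.5, 2.5 mmol L⁻¹ EDTA; cathepsin V: 50 mmol L⁻¹ sodium acetate pH 5.5, 2.5 mmol L⁻¹ EDTA). Then Cbz-Phe-Arg-AMC (1 µmol L⁻¹) added; fluorescence ex 380/em 460 nm. Residual activity as percentage of uninhibited control; triplicate.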

[4] = molecular target: T1, Cathepsin L2 (Homo sapiens); assay: Inhibition of Cathepsin V at 1 umol/L for 2 mins by spectrofluorometry; how it was run: as §2

Sequence of Cathepsin S (Homo sapiens) (P25774 115-331 limits assumed): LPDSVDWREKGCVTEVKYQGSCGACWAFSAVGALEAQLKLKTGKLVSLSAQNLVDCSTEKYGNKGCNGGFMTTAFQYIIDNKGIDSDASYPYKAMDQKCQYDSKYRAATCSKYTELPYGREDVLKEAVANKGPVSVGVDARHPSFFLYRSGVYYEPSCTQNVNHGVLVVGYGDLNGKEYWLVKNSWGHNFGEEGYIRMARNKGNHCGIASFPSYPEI

Compound	Activity [1] [mol/L/s]	Activity [2]	inhibition [3] [%]	inhibition [4] [%]
CCCC[Se](Cl)(Cl)c1ccccc1[C@@H](C)OC	900	1200		
CCCC[Te](Br)(Br)c1ccccc1COC	26400	4400	96	90
CCCC[Te](Cl)(Cl)c1ccccc1COC	11600	1300	85	90
CCCC[Se](Br)(Br)c1ccccc1[C@H](C)OC	2200	2900		
CCCC[Se](Br)(Br)c1ccccc1[C@@H](C)OC	1000	2200		
CCCC[Se](Cl)(Cl)c1ccccc1COC	500	1500		
CCCC[Se](Br)(Br)c1ccccc1COC	3400	4000		
CCCC[Se](Cl)(Cl)c1ccccc1[C@H](C)OC	1000	1500		
CCCC[Te](Br)(Br)c1ccccc1[C@H](C)OC	7400	4900	> 90	90
CCCC[Te](Cl)(Cl)c1ccccc1[C@H](C)OC	2400	1800	85	90
CCCC[Te](Br)(Br)c1ccccc1[C@@H](C)OC	3900	2500	> 90	90
CCCC[Te](Cl)(Cl)c1ccccc1[C@@H](C)OC	2500	1800	85	90
